Yeast growth inh = reduces growth of yeast BB579 in restrictive medium | S. cerevisiae BB579 growth, OD615, 48 h | inhibition, % at 10 µM | hit rate 0.51% among 140,000 | AID 804;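 active = inhibition above a set limit, 3 SD over the mean compound inhibition, cut at about 44% in these data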
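controls = amphotericin B 10 µg/mL, positive | assay system = DeaD yeast strain BB579 | schedule = 48 h compound exposure at 30 °C after 4 h preincubation | detection = OD615 turbidity measurement | medium = restrictive CSMM-D medium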
RAM inhibit = yeast RAM network inhibition; S. cerevisiae dse1pr::URA3 reporter, 5-FOA growth OD615, 2 d; analog-sensitive cbk1-as2 kinase mutant strain; hit rate 1.8% among 190,000; inhibition, % at 50 µM;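 active = inhibition above a set limit, 3 SD over mean compound inhibition, cut at about 8.4% in these data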;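 note: inhibition rescues growth on 5-FOA so higher OD means more RAM inhibition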
Ins promoter up = MIN6 insulin promoter up-regulation. MIN6 insulin promoter-GFP reporter, high-content imaging; stronger effect = higher value. z-score at 5 µM. hit rate 0.3% among 190,000. AID 1625;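 active = z-score above 3 at 5 µM with at least 500 cells counted in the well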
Insulin prom inh = TRM-6 insulin promoter activity inhibition | TRM-6 cells, insulin promoter-eGFP reporter, imaging; reporter expression induced with tamoxifen | inhibition, % at 2 µM | hit rate 0.9% among 130,000 | AID 1273;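 active = inhibition above the mean plus 3 SD, with well images judged a real hit on visual review, cut at about 60% in these data, passing the limit was not always enough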
Yeast lifespan up = extends the lifespan of yeast; S. cerevisiae growth with nicotinamide, OD615; deaD strain in restrictive glucose medium; inhibition of the nicotinamide effect, % at 10 µM; AID 775; hit rate 0.68% among 130,000;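 active = inhibition above a set limit, placed 3 SD over the median of all compounds, cut at about 26% in these data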
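System: Modified budding yeast, DeaD strain | Buffer or medium: Restrictive glucose medium | Also added: 1.5 mM nicotinamide | Doses: 10 µM single point, 0.25% DMSO | Schedule: 48 h compound exposure at 30 °C, humidified | Detection: Absorbance at 615 nm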
A number is an active result; . = inactive; / = not tested or not shown. An excerpt weighted towards active compounds, which were near 3% of everything screened.

SMILES	Yeast growth inh	RAM inhibit	Ins promoter up	Insulin prom inh	Yeast lifespan up
CC(C)c1nc2sc3c(SCC(N)=O)ncnc3c2c2c1CCC2	/	/	.	/	/
COc1ccc(-c2nc(N3CCC(C)CC3)[nH]c(=O)c2C#N)cc1	.	.	.	71	.
C=CCNC(=O)COC(=O)c1ccc(C)c(NC(=O)c2ccco2)c1	/	.	.	73	/
COc1ccc(OCc2nc3c4c(ncn3n2)-c2ccccc2CC42CCCC2)cc1	.	.	.	/	.
COn1c(SCc2ccc(C)cc2C)nc2ccccc2c1=O	.	9.2	.	.	.
O=C(OCc1ccccc1)/C(=C/c1cccc2ccccc12)NC(=O)c1ccccc1	.	.	.	.	.
CCCn1c(=O)c(C(=O)NNS(=O)(=O)c2ccc(Cl)cc2)c(O)c2ccccc21	.	.	.	.	27
Cc1c(NC(=O)C(=O)/C=C(/O)c2ccccc2)c(=O)n(-c2ccccc2)n1C	.	.	.	.	67
C=CCn1c(CCNC(=O)c2ccc(Cl)c(Cl)c2)nnc1SCCOc1ccc(OC)cc1	.	.	.	.	.
Cn1c(C(C#N)/C(=N\S(=O)(=O)c2cccs2)c2ccccc2)nc2ccccc21 (stereo not given)	.	9.6	.	.	.
O=C(CSc1nnc(CN2CCOCC2)n1-c1ccc(Cl)cc1)Nc1cc(Cl)ccc1O	.	11	.	.	.
CN(C)S(=O)(=O)c1ccc(C(=O)OCC(=O)Nc2ccccc2OC(F)F)cc1	.	.	.	.	.
O=C(NCCc1ccc(F)cc1)N1CCOCC1	.	.	.	83.3	.
N/C(Cc1ccc(Cl)cc1)=N\OC(=O)C1CCCCC1	100	.	.	.	.
CCCOP(=O)(OCCC)C(Nc1cccc(C(F)(F)F)c1)c1ccc(C)cc1 (stereo not given)	.	10.3	.	.	.
CCCn1c(SCC(=O)NNC(=O)c2ccccc2)nnc1-c1cccnc1	/	/	.	/	/
CCn1nc(C)c(C2C(C#N)=C(N)OC3=C2C(=O)CC(C)(C)C3)c1C (stereo not given)	.	.	.	/	.
O=C(NCc1cn2ccccc2n1)c1ccco1	.	.	3.7	/	.
O=C(/C=C/c1ccccc1)NC(=S)N1CCSCC1	/	.	.	/	/
CCOC(=O)C1CCCN(c2c(N3CCN(c4ccccn4)CC3)c(=O)c2=O)C1 (stereo not given)	.	.	.	86	.
COc1ccc([C@H]2[C@H](C(=O)C(C)(C)C)N3N=Cc4ccccc4C3[C@]23N=C(c2ccccc2)OC3=O)cc1 (stereo not given in full)	.	.	.	.	.
CCCn1c(=O)[nH]c(=O)c2c1nc(-c1ccccc1)n2CCN1CCOCC1	.	.	/	.	57
N#Cc1cc(C(=O)Cc2ccccc2)c[nH]1	/	.	.	/	/
ClCC1CN(Cc2ccccc2Cl)CCO1 (stereo not given)	/	.	/	/	/
CCCCOC(=O)CSc1nc2c(c(=O)[nH]c(=O)n2C)n1C/C=C(\C)Cl	.	.	.	.	87.3
SMILES	Yeast growth inh	RAM inhibit	Ins promoter up	Insulin prom inh	Yeast lifespan up
O=C(O)CCc1ccccc1OC(=O)c1ccccc1	/	/	.	/	/
COc1cccc(NC(=O)CSCC(=O)Nc2ccccc2)c1	.	.	/	.	.
COc1ccc2nc(SCC(=O)Nc3ccc(S(=O)(=O)N4CCCC4)cc3)c(C#N)cc2c1	.	.	3.47	.	.
Cc1cccc(C)c1NC(=O)c1sccc1SCc1cccc(C(F)(F)F)c1	.	11	/	.	.
O=C1C(c2ccc(F)cc2)N(C2CCCCC2)C(=O)CN1C1CCCC1 (stereo not given)	.	.	.	.	.
CCOC(=O)C1=C(c2ccccc2)O/C(=C(/C#N)C(F)(F)F)S1	.	.	.	.	.
CC(C)(C)NC(=O)NC(=O)CN1CCN(c2cccc(Cl)c2)CC1	/	/	.	/	/
CCCC(=O)Oc1ccc(N(C(=O)CCC)S(=O)(=O)c2cccc([N+](=O)[O-])c2)cc1	.	.	.	.	.
CC(c1cccs1)N(Cc1ccco1)C(=O)Nc1ccc(Cl)c(Cl)c1 (stereo not given)	.	11.2	.	.	.
CC1(C)Cc2c(c(N3CCOCC3)nc3sc4c(NCc5ccccc5)nnnc4c23)CS1	.	8.7	/	.	.
CCCCCCCC(=O)NC1=NC(=O)C(C)(C)S1	/	/	.	/	/
Clc1cccc(CN2CCN(Cc3nc(CCc4ccccc4)no3)CC2)c1	/	.	.	/	/
Cc1cc(C)n2nc(C(=O)Nc3ccc(S(=O)(=O)N(C)C)cc3)nc2n1	/	/	.	/	/
Cc1cc(C)nc(NC(=O)C2c3ccccc3Oc3ccccc32)n1	/	.	.	.	/
CCS(=O)(=O)n1nc(-c2ccc(Cl)cc2)nc1SC	.	.	.	72.1	.
CSc1nc(-c2ccc(Cl)cc2)nn1C(=O)c1ccco1	.	.	.	83.3	.
CCN(CC)CCNC(=O)c1cc2c(-c3ccc(Cl)cc3)nn(C)c2s1	.	.	.	/	.
CC(=O)c1c(O)cc(C)n(Nc2nc(C)cc(C)n2)c1=O	.	.	.	.	32
O=C1C2C(C(=O)N1/N=C/c1ccc(N3CCCCC3)o1)C1C=CC2C12CC2 (stereo not given)	.	.	.	.	.
CCCC(=O)N=C1SC2CS(=O)(=O)CC2N1c1ccc(-c2nc3ccc(C)cc3s2)cc1 (stereo not given)	.	.	.	/	.
COC(=O)C(=Cc1ccc(OCc2ccc([N+](=O)[O-])cc2)c(OC)c1)C(=O)OC	.	9.2	.	.	.
CCNC(=S)Nc1cc(-c2ccc(Cl)cc2)[nH]n1	/	.	.	/	/
O=C(Nc1cccc(S(=O)(=O)Nc2ccccc2Cl)c1)c1ccc(Cl)nc1	.	.	.	.	.
C=CCN1C(=O)C(Cc2ccc(F)cc2)S/C1=N/N=C/c1ccco1 (stereo not given)	.	.	.	.	.
Cc1cccc(CC2S/C(=N/N=C/c3ccco3)N(c3ccccc3)C2=O)c1 (stereo not given)	.	10.7	.	.	.
O=C(Cc1cccc(C(F)(F)F)c1)NCc1ccc(Cl)cc1Cl	.	.	.	/	.
COc1ccc(-c2nc(CSCC(=O)NCc3ccc4c(c3)OCO4)c(C)o2)cc1OC	.	.	.	/	.
CSC1=NSC2=NC(=O)/C(=C/c3coc4ccc(O)cc4c3=O)C(=N)N12	.	.	.	.	.
CCCCCCCCCCCCCCCC[n+]1cccc(C(=O)N(CC)CC)c1	101	.	.	.	.

Screening results from PubChem BioAssay.
